# Laboratory results: ChEMBL document CHEMBL1152522, “RCAI-37, 56, 59, 60, 92, 101, and 102, cyclitol and carbasugar analogs of KRN7000: their synthesis and bioactivity for mouse lymphocytes to produce Th1-biased cytokines” (2009)
# Calls of active or inactive are those of the source. No cut-off for these calls is given here.
# Columns and labels:
# Mus musculus [1] = assay: Immunostimulatory activity in C57BL/6 mouse assessed as increase in serum IFN-gamma production at 10 ug/mL, iv after 10 to 60 hrs post-injection by ELISA; assay type: functional, organism-based
# Procedure, shortened: (§1)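 C57BL/6 mice, 8–16 wk old, kept specific pathogen-free. Glycolipid stock (1.0 mg/mL in DMSO) diluted to 10 µg/mL in Dulbecco's PBS just before dosing; 200 µL given iv. Retro-orbital heparinized blood taken at 3, 6, 12, 24, 36, 48 and 60 h for plasma. IFN-γ measured by ELISA; IL-4 and IL-12p70 by cytometric bead array. Mean ± SD of 3 mice; experiment repeated three times.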
# Mus musculus [2] = assay: Immunostimulatory activity in C57BL/6 mouse assessed as increase in serum IL4 production at 10 ug/mL, iv after 3 to 24 hrs post-injection by cytometric bead array method; assay type: functional, organism-based; procedure, shortened: as §1
# Mus musculus [3] = assay: Immunostimulatory activity in C57BL/6 mouse assessed as increase in serum IL-12p70 production at 10 ug/mL, iv after 3 to 24 hrs post-injection by cytometric bead array method; assay type: functional, organism-based; procedure, shortened: as §1
# Mus musculus [4] = assay: Immunostimulatory activity in C57BL/6 mouse assessed as increase in serum IFN-gamma production at 10 ug/mL, iv after 24 hrs post-injection by ELISA; assay type: functional, organism-based; procedure, shortened: as §1
# Mus musculus [5] = assay: Immunostimulatory activity in C57BL/6 mouse assessed as increase in serum IFN-gamma production at 10 ug/mL, iv after 36 hrs post-injection by ELISA; assay type: functional, organism-based; procedure, shortened: as §1
# Mus musculus [6] = assay: Ratio of KRN700 to compound activity for increase in serum IL4 production in C57BL/6 mouse at 10 ug/mL, iv after 3 to 24 hrs post-injection by cytometric bead array method; assay type: functional
# PBMC = assay: Immunostimulatory activity in human PBMC assessed as increase in IFN-gamma production by ELISA; assay type: functional, cell-based
# Mus musculus [7] = assay: Immunostimulatory activity in C57BL/6 mouse assessed as increase in serum IL-12p70 production at 10 ug/mL, iv after 3 hrs post-injection by cytometric bead array method; assay type: functional, organism-based; procedure, shortened: as §1
# Mus musculus [8] = assay: Immunostimulatory activity in C57BL/6 mouse assessed as increase in serum IL-12p70 production at 10 ug/mL, iv after 6 hrs post-injection by cytometric bead array method; assay type: functional, organism-based; procedure, shortened: as §1
# Mus musculus [9] = assay: Immunostimulatory activity in C57BL/6 mouse assessed as mild increase in serum IFN-gamma production at 10 ug/mL, iv after 10 to 60 hrs post-injection by ELISA; assay type: functional, organism-based; procedure, shortened: as §1
smiles,measurement,setting,value
CCCCCCCCCCCCCCCCCCCCCCCCCC(=O)N[C@@H](CO[C@@H]1[C@H](O)[C@@H](O)[C@@H](O)[C@@H](O)[C@@H]1O)[C@H](O)[C@H](O)CCCCCCCCCCCCCC,Activity,Mus musculus [1],inactive
same,Activity,Mus musculus [2],inactive
same,Activity,Mus musculus [3],inactive
CCCCCCCCCCCCCCCCCCCCCCCCCC(=O)N[C@@H](CO[C@H]1C[C@H](CO)[C@H](O)[C@H](O)[C@H]1O)[C@H](O)[C@H](O)CCCCCCCCCCCCCC,Activity,Mus musculus [4],Active
same,Activity,Mus musculus [5],Active
same,Ratio,Mus musculus [6],0.5
same,Activity,PBMC,Active
same,Activity,Mus musculus [7],Active
same,Activity,Mus musculus [8],Active
CCCCCCCCCCCCCCCCCCCCCCCCCC(=O)N[C@@H](CO[C@H]1C[C@H](COC)[C@H](O)[C@H](O)[C@H]1O)[C@H](O)[C@H](O)CCCCCCCCCCCCCC,Activity,Mus musculus [9],Active
CCCCCCCCCCCCCCCCCCCCCCCCCC(=O)N[C@@H](CO[C@H]1C[C@H](C)[C@H](O)[C@H](O)[C@H]1O)[C@H](O)[C@H](O)CCCCCCCCCCCCCC,Activity,Mus musculus [9],Active
C[C@H]1O[C@H](O)[C@H](O)[C@@H](O)[C@H]1O,Activity,Mus musculus [1],Active
CCCCCCCCCCCCCCCCCCCCCCCCCC(=O)N[C@@H](CO[C@@H]1[C@H](O)[C@@H](O)[C@H](O)[C@@H](O)[C@@H]1O)[C@H](O)[C@H](O)CCCCCCCCCCCCCC,Activity,Mus musculus [1],inactive
same,Activity,Mus musculus [2],inactive
same,Activity,Mus musculus [3],inactive
CCCCCCCCCCCCCCCCCCCCCCCCCC(=O)N[C@@H](CO[C@H]1C[C@H](O)[C@H](O)[C@H](O)[C@H]1O)[C@H](O)[C@H](O)CCCCCCCCCCCCCC,Activity,Mus musculus [1],Active
same,Activity,Mus musculus [2],Active
same,Activity,PBMC,Active
CCCCCCCCCCCCCCCCCCCCCCCCCC(=O)N[C@@H](CO[C@H]1C[C@H](OC)[C@H](O)[C@H](O)[C@H]1O)[C@H](O)[C@H](O)CCCCCCCCCCCCCC,Activity,Mus musculus [1],Active
same,Activity,Mus musculus [2],Active
